# Screening data as filed in PubChem BioAssay.
# Shown are actives, neighbours in structure and some others; about 2.4% of the full set was active somewhere.
# NadD block = blocks S. aureus nicotinate mononucleotide adenylyltransferase. purified NadD enzyme, colorimetric absorbance read-out. inhibition, % at 20 µM. AID 602399. actives 0.78% (n = 360,000); in the data active = inhibition above about 26%
# STEP inh = inhibitors of human striatal-enriched phosphatase STEP; P54829; recombinant STEP, OMFP fluorogenic substrate, fluorescence; inhibition, % at 20 µM; actives 0.25% (n = 360,000); AID 588621;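 active = inhibition at 20 µM, scaled per plate between control wells, above about 37%, limit read from the data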;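 note: 0% = DMSO with enzyme and substrate and 100% = substrate only without enzyme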
#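 Assay system: isolated STEP enzyme / Timing: 20 min at room temperature, dark / Doses: 20 µM, 1% DMSO / Technique: fluorescence intensity, excitation 480 nm, emission 540 nm / Reagent: fluorogenic phosphatase substrate OMFP at 25 µM final / Measure: percent inhibition scaled to no-enzyme and uninhibited-enzyme controls, plate-pattern corrected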
# SUMO1-SIM PPI = SUMO1-SIM interaction modulation; AID 602429; actives 0.33% (n = 360,000); P63165; inhibition, % at 20 µM; SUMO1 binding to a labelled peptide, TR-FRET, 1 h; in the data active = inhibition above about 37%
# Target sequence (P63165 whole entry, looked up): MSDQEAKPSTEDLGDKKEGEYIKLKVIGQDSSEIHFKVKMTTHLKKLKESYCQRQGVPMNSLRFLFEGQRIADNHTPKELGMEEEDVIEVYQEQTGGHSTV
# LMPTP block = LMPTP (human) inhibition; P24666; recombinant LMPTP-A, OMFP fluorogenic substrate, fluorescence intensity; inhibition, % at 20 µM; actives 0.22% (n = 360,000); AID 651560;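 active = compounds that cut the enzyme signal by at least half of the control window in the single-dose screen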;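 note: plate controls were DMSO wells with enzyme plus substrate for no effect and substrate without enzyme for full effect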
# Target sequence (P24666 whole entry, looked up): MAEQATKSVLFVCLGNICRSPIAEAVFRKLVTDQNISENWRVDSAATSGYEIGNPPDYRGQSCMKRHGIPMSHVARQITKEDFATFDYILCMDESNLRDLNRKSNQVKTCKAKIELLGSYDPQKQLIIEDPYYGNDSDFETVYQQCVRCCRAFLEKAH
#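 Assay system: LMPTP-A phosphatase enzyme | Input: 0.625 nM enzyme | Also added: Fluorogenic phosphatase substrate OMFP at 400 µM final | Compound dosing: One test concentration per compound, 20 µM, with 3% DMSO overall | Schedule: 50 min enzyme reaction at room temperature, protected from light | Signal: Fluorescence intensity | Benchmarks: no-enzyme and uninhibited controls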
# Scp-1 inhibitor = inhibitors of human Scp-1 phosphatase; Recombinant Scp1, phosphopeptide, malachite green phosphate absorbance; actives 0.88% (n = 340,000); Q9GZU7; inhibition, % at 20 µM;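 active = inhibition above about 50% at 20 µM, limit read from the data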;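 note: plate controls were DMSO wells with enzyme for no effect and wells lacking enzyme for full effect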
# Target sequence (Q9GZU7 76-261 limits assumed): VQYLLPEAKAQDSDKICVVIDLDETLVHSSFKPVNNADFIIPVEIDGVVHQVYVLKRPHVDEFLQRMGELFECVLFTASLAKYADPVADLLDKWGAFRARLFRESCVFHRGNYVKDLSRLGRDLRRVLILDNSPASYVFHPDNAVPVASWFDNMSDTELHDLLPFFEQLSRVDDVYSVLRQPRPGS
#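 Times: enzyme reaction 45 min at room temperature, colour 5 min, stabilisation 30 min. Material: SCP-1 catalytic fragment, aa 76-261. Medium: Acidic Tris acetate buffer with magnesium and detergent. Signal: colorimetric free-phosphate detection, absorbance 630 nm. Read-out basis: % inhibition of SCP-1 phosphate liberation. Reagent: Phosphorylated 17-residue peptide substrate.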
# DNMT1 inh = DNMT1 (human) enzyme inhibition; inhibition (reported as % activation of signal), % at 10 µM; actives 0.83% (n = 360,000); AID 588458; DNMT1 molecular beacon, Hinp1I cleavage, fluorescence; in the data active = inhibition above about 50%
# NadD inh conf = NadD (S. aureus) inhibition, single concentration confirmation; inhibition, % at 20 µM; purified S. aureus NadD, colorimetric enzyme assay; shares compounds with NadD block; actives 13% (n = 2,000); in the data active = inhibition mostly above about 42%, no sharp cut-off; inactive = mostly below about 42%
# The depositor's hits bear a star; nt = no result given.
SMILES,NadD block,STEP inh,SUMO1-SIM PPI,LMPTP block,Scp-1 inhibitor,DNMT1 inh,NadD inh conf
O=P(O)(c1ccccc1)c1ccccc1O,3,-3,2,-1,-4,-1,nt
O=C(NNc1nc(-c2ccccc2)c2cc(Br)ccc2n1)c1ccc(S(=O)(=O)N2CCOCC2)cc1,24,2,3,1,9,-6,nt
Nc1[nH]c(C(=O)c2ccccc2)c(-c2ccc(Cl)cc2Cl)c1C(=O)c1ccc(Cl)c(Cl)c1,36*,nt,7,3,nt,nt,5
COc1ccc(CNC(=O)c2ccccc2NC(=O)C2=C(C)OCCS2)cc1,-5,0,2,-2,nt,-1,nt
COc1ccc(C2CC(c3cccs3)=NN2C(=O)CSc2nc(=O)n3ccc(C)cc3n2)cc1 (stereo unspecified),46*,1,-1,18,23,13,44
Nc1c(C(=O)Nc2nc3ccccc3s2)sc2nc(-c3cccs3)ccc12,34*,-7,-3,8,3,37,23
COc1ccc(-n2c(SCC(=O)Nc3sc4c(c3C#N)CCCC4)nnc2-c2ccccc2OC)cc1,41*,5,3,3,9,-8,45
COc1ccc(CNC(=O)CN2C(=O)CCSc3ccc(S(=O)(=O)N4CCCC4)cc32)cc1,-5,-1,1,0,-11,-3,nt
CCOc1cc(/C=C(\CC(=O)O)c2nc3ccccc3s2)ccc1OCC(=O)Nc1cccc(C(F)(F)F)c1,37*,-3,13,3,-5,-7,12
COc1ccc(C(=O)Nc2cc(S(=O)(=O)N3CCCCC3)ccc2C)cc1,-6,-1,1,-2,nt,-15,nt
Cc1nn(-c2ccccc2)c(C)c1/C=N/NC(=O)CSc1nc2ccccc2c(=O)n1-c1ccc(Br)cc1,30*,3,1,1,-5,49,3
Cc1cccc(NC(=O)COC(=O)c2c(-c3ccccc3)noc2C)c1,4,0,-3,2,nt,1,nt
CC1CC(C)CN(C(=O)COc2ccc([N+](=O)[O-])cc2Cl)C1 (stereo unspecified),1,-1,-16,-1,-1,2,nt
Cc1cccc(C)c1-n1nnnc1C(c1ccnc2ccccc12)N(C)Cc1ccc(Cl)c(Cl)c1 (stereo unspecified),29*,nt,2,5,nt,nt,9
CC(C)C[C@@H](CN)NC(=O)c1nc[nH]c1C(=O)N[C@@H](C)C(=O)CNC[C@H](CC(C)C)NC(=O)c1nc[nH]c1C(=O)N[C@@H](Cc1ccccc1)C(=O)O,32*,0,26,-3,-8,-1,46
Cn1c(=O)n(Cc2ccccc2Cl)c(=O)c2c1[nH]c(=S)n2C,39*,1,0,25,-2,2,32
Cc1nn(-c2ccccc2)c(N2CCCC2)c1/C=N/NC(=O)c1cccc(S(=O)(=O)Nc2ccc(Cl)cc2)c1,53*,0,12,3,-17,-20,55*
O=[N+]([O-])c1cccc(NNS(=O)(=O)c2ccccc2F)c1,0,-2,-21,-1,-2,0,nt
CCn1c(SCC(=O)Nc2sc3c(c2C#N)CCCC3)nnc1-c1ccco1,-1,1,-1,2,-4,2,nt
COc1cc(CN2CCN(CC#Cc3ccccc3)CC2CCO)cc(OC)c1 (stereo unspecified),-7,-5,1,0,-1,-3,nt
Cc1cc(C)cc(NC(=O)Cn2c(=O)oc3cc(S(=O)(=O)N4CC(C)CC(C)C4)ccc32)c1 (stereo unspecified),36*,-2,1,3,-12,-3,3
FC(F)(F)c1cc(-c2ccco2)nc(NCc2ccco2)n1,34*,-1,3,1,-5,5,40
CC1CC(C)CN(C(=O)c2ccc3c(=O)n(Cc4ccc5c(c4)OCO5)c(=S)[nH]c3c2)C1 (stereo unspecified),32*,1,0,1,-13,1,5
O=C(/C=C\c1ccccc1OC(=O)c1ccccc1F)c1cc2ccccc2o1,-4,1,-8,2,-12,2,nt
CCc1noc(C)c1C(=O)Nc1cc(Cl)ccc1-n1cncn1,2,-1,-2,-1,-4,-2,nt
SMILES,NadD block,STEP inh,SUMO1-SIM PPI,LMPTP block,Scp-1 inhibitor,DNMT1 inh,NadD inh conf
NC(=O)[C@H]1CC2(CC(c3cccc(NC(=O)COc4ccc(Cl)cc4)c3)=NO2)CN1C(=O)c1ccccc1C(=O)c1ccccc1 (stereo partly specified),31*,1,3,1,-2,-28,40
COc1ccc(C2/C(=C(/O)c3ccc(Br)cc3)C(=O)C(=O)N2C)cc1 (stereo unspecified),0,14,-14,0,-9,-3,nt
O=[N+]([O-])c1ccc(Nc2cccc3c2[nH]c2c(-c4ccccc4)nccc23)c([N+](=O)[O-])c1,44*,4,9,4,24,2,16
CC(C)(C)c1ccc(NC(=O)COC(=O)C2(C)CC2(Cl)Cl)cc1 (stereo unspecified),-4,2,1,3,-5,4,nt
COc1cccc(CNc2nc(NC(C)C)nc3ccsc23)c1OC,-7,0,-2,46,nt,-1,nt
Cc1[nH]c2ccccc2c1CN1CCC(Cc2ccccc2)CC1,-4,-1,-6,0,6,-5,nt
COc1ccc(/C=C/C(=O)c2nc3ccccc3n2CC(=O)c2ccc(OC)cc2)cc1,30*,3,-6,3,5,-3,25
Clc1ccc(CN=C2Nc3ccccc3CS2)cc1,3,-2,0,2,-10,-4,nt
COCCNC(=S)N1CCC2CC1c1c(Cl)cccc12 (stereo unspecified),-4,-3,-1,-3,nt,2,nt
COc1cc(S(=O)(=O)Nc2ccccc2C)ccc1NC(=O)c1ccncc1,-3,1,7,0,-5,-2,nt
COc1ccccc1N1CCN(c2ncc(C(=O)N3CCN(c4cccc(Cl)c4)CC3)c3ccccc23)CC1,34*,1,24,6,-1,-8,2
CCc1ccc(N(CC(=O)NCc2ccco2)C(=O)CCC(=O)Nc2ccccn2)cc1,24*,3,4,0,-3,2,4
CCC(=O)NC(c1cccs1)c1cc([N+](=O)[O-])c2cccnc2c1OC (stereo unspecified),32*,8,-7,49,nt,33,26
COc1cc(/C=C/c2ccc3cccc(O)c3n2)c(Br)cc1O,28*,-3,1,2,nt,-8,13
COc1ccc(C(=O)Nc2nc3ccc(OC)cc3s2)cc1,-4,-3,-1,1,4,-2,nt
